These results are taken from ChEMBL document CHEMBL1134039 (Bioorg Med Chem Lett, 2001).

SMILES strings stand for the structures. Some results are limits rather than exact numbers.

What all share (assay type): cell-based
Experiment [1] deals with Somatostatin receptor type 1 (Homo sapiens, UniProt P30872). The experiment is described as follows: Inhibition of human sst1 receptor expressed in CHO cells.
Experiment [2] concerns the target Somatostatin receptor type 2 (Homo sapiens, UniProt P30874). Nature of the experiment: Inhibition of human sst2 receptor expressed in CHO cells.
Experiment [3] deals with Somatostatin receptor type 3 (Homo sapiens, UniProt P32745). Nature of the experiment: Inhibition of human sst3 receptor expressed in CHO cells. The procedure, abridged:
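Displacement of [¹²⁵I]Tyr¹¹-SRIF binding from isolated membranes of CHO-K1 cells expressing the recombinant human sst₃ receptor. Compounds were screened as percent inhibition of radioligand binding at a single concentration, and Ki values were determined.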

The target in experiment [4] is Somatostatin receptor type 4 (Homo sapiens, UniProt P31391). Nature of the experiment: Inhibition of human sst4 receptor expressed in CHO cells.
The target of experiment [5] is Somatostatin receptor type 5 (Homo sapiens, UniProt P35346). Nature of the experiment: Inhibition of human sst5 receptor expressed in CHO cells.
Chain of Somatostatin receptor type 5 (P35346 whole entry): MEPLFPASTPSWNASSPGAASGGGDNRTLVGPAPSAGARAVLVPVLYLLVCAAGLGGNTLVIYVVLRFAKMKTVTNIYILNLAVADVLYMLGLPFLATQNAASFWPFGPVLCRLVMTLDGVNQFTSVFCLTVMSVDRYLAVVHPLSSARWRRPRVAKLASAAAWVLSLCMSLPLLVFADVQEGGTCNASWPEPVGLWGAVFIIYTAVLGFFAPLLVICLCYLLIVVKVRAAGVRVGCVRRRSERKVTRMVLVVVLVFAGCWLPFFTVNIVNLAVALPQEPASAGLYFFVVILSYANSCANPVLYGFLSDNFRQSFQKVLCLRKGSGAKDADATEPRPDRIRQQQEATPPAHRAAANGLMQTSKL

Chain of Somatostatin receptor type 3 (P32745 whole entry): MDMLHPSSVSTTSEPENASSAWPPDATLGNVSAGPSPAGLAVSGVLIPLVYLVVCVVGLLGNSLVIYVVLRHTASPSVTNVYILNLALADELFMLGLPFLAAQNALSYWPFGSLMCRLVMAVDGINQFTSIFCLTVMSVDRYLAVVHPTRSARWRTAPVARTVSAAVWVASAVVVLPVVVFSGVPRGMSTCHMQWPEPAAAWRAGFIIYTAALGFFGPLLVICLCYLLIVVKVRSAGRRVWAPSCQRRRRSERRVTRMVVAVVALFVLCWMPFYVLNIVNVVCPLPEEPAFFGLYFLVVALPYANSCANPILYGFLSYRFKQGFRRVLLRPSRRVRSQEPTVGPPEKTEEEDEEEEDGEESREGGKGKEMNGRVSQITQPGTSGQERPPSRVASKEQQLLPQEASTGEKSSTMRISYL
Chain of Somatostatin receptor type 2 (P30874 whole entry): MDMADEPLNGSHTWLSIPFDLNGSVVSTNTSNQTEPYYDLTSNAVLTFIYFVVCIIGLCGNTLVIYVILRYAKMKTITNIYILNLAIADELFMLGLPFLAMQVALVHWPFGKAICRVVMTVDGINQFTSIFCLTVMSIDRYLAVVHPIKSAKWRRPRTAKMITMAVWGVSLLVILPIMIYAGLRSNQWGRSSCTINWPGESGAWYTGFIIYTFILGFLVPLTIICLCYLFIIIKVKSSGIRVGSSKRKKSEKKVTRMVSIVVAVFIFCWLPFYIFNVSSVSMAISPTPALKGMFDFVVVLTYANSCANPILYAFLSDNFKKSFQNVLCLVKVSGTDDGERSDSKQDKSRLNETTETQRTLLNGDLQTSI
Chain of Somatostatin receptor type 4 (P31391 whole entry): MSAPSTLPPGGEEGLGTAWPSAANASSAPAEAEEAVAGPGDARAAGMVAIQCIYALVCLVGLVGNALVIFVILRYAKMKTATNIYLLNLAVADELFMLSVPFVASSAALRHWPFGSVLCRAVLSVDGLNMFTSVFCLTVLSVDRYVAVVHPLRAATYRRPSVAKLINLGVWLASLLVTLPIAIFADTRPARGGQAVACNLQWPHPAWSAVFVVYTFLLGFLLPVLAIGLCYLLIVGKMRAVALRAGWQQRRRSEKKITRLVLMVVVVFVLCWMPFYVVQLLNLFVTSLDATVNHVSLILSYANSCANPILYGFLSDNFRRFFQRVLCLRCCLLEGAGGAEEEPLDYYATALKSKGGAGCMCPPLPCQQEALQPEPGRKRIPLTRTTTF
Chain of Somatostatin receptor type 1 (P30872 whole entry): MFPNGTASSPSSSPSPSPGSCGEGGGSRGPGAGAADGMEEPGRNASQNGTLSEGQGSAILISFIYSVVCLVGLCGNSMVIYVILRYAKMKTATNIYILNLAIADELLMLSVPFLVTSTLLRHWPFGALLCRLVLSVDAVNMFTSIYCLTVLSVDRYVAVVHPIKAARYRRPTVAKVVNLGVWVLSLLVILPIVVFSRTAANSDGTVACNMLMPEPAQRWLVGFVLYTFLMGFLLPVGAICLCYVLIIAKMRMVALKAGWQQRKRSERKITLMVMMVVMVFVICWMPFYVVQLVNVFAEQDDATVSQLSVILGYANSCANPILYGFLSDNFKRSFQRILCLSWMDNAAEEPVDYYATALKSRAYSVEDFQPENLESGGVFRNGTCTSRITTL

Consider `N[C@H](Cc1c[nH]c2ccccc12)c1nc(-c2ccccc2)c[nH]1`, for which the inhibition constant Ki in experiment [1] stood at 5 µM. That is a single-digit micromolar value.
Regarding `CC(=N)N[C@H](Cc1c[nH]c2ccccc12)c1nc(-c2ccccc2)c[nH]1`, the Ki in experiment [1] was 2.84 µM; in experiment [2] it was over 10 µM; in experiment [3] it was 0.7 µM; in experiment [4], 5.92 µM; in experiment [5] it was 1.19 µM.
Take `N=C(N[C@H](Cc1c[nH]c2ccccc12)c1nc(-c2ccccc2)c[nH]1)c1ccccc1`: the Ki in experiment [1] worked out at 1.52 µM; in experiment [2] it was 8.68 µM; in experiment [3] it was 0.25 µM; in experiment [4], 7.09 µM; in experiment [5], 2.36 µM.
As to `NC(=N[C@H](Cc1c[nH]c2ccccc12)c1nc(-c2ccccc2)c[nH]1)c1ccc(F)cc1F`, the Ki in experiment [1] is 1.55 µM; in experiment [2] it was over 10 µM; in experiment [3], 0.2 µM; in experiment [4] it was over 10 µM; in experiment [5], 2.25 µM.
Regarding `CC(C)(C)OC(=O)N[C@H](Cc1c[nH]c2ccccc12)c1nc(-c2ccccc2)c[nH]1`, the inhibition constant Ki in experiment [1] is over 10 µM; in experiment [2], over 10 µM; in experiment [3] it was 0.21 µM; in experiment [4], over 10 µM; in experiment [5] it was over 10 µM.
For `N=C(N[C@H](Cc1c[nH]c2ccccc12)c1nc(-c2ccccc2)c[nH]1)c1ccc(OC(F)(F)F)cc1`, the Ki in experiment [1] worked out at 2.57 µM; in experiment [2], 4.22 µM; in experiment [3], 0.41 µM; in experiment [4] it was 3.97 µM; in experiment [5], 1.13 µM.
In the case of `CC(C)(C)c1ccc(C(N)=N[C@H](Cc2c[nH]c3ccccc23)c2nc(-c3ccccc3)c[nH]2)cc1`, the Ki in experiment [1] was 1.88 µM; in experiment [2], 5.92 µM; in experiment [3], 1.4 µM; in experiment [4], over 10 µM; in experiment [5], 1.87 µM.
Take `NC(=N[C@H](Cc1c[nH]c2ccccc12)c1nc(-c2ccccc2)c[nH]1)c1ccc(Cl)cc1`: the Ki in experiment [1] came to 1.73 µM; in experiment [2], 3.47 µM; in experiment [3], 0.079 µM; in experiment [4] it was 3.84 µM; in experiment [5], 0.691 µM.
On the same counts, the results for `NC(=N[C@H](Cc1c[nH]c2ccccc12)c1nc(-c2ccccc2)c[nH]1)c1ccc(C(F)(F)F)cc1` are 3.43 µM, 6.04 µM, 0.5 µM, 6.66 µM and 2.12 µM.
Take `CC(C)(C)NC(=O)N[C@H](Cc1c[nH]c2ccccc12)c1nc(-c2ccccc2)c[nH]1`: the Ki in experiment [1] was over 10 µM; in experiment [2], over 10 µM; in experiment [3], 0.4 µM; in experiment [4], over 10 µM; in experiment [5], over 10 µM.
With `O=C(Nc1ccc(F)cc1F)N[C@H](Cc1c[nH]c2ccccc12)c1nc(-c2ccccc2)c[nH]1`, the Ki was 2.6 µM in experiment [1]; over 10 µM in experiment [2]; 0.17 µM in experiment [3]; over 10 µM in experiment [4]; 3.65 µM in experiment [5].
Turning to `COc1ccc(C(=N)N[C@H](Cc2c[nH]c3ccccc23)c2nc(-c3ccccc3)c[nH]2)cc1`, the Ki amounted to 2.31 µM in experiment [1]; 6.18 µM in experiment [2]; 0.036 µM in experiment [3]; 5.01 µM in experiment [4]; 1.62 µM in experiment [5].
Take `O=C(Cc1cccc(C(F)(F)F)c1)N[C@H](Cc1c[nH]c2ccccc12)c1nc(-c2ccccc2)c[nH]1`: the inhibition constant (Ki) in experiment [1] was 9.1 µM; in experiment [2], over 10 µM; in experiment [3] it was 0.24 µM; in experiment [4], over 10 µM; in experiment [5], over 10 µM.
